Assay results: the RNAGym collection of RNA variant scans (doi:10.1002/anie.201605470)

B1: Osa-1-4 twister ribozyme (parent)
chain: CCGCCUAACACUGCCAAUGCCGGUCCCAAGCCCGGAUAAAAGUGGAGGGGGCGG

Variants of: B1
Experiment: self-cleavage, relative activity (ratio to wild type); higher = more cleavage; co-transcriptional
In short: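 The 48 positions downstream of the cleavage site in a 54-nucleotide Oryza sativa twister ribozyme template were synthesised at 97 % wild-type base and 1 % of each other base. The template was transcribed in vitro at 37 °C for 2 h, with self-cleavage allowed during transcription. Reads with or without upstream sequence after deep sequencing marked cleavage status, and relative activity is fraction cleaved normalised to wild type.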

Variant	self-cleavage
C32G G47A	0.09
C32G G47U	0.04
C32G G47C	0.04
C32G G51U	0.07
C32G G51C	0.05
C32G G51A	0.09
C32G G48C	0.04
C32G G48A	0.05
C32G G48U	0.03
C33G G48C	0.03
C33G G48U	0.02
C33G G48A	0.02
C32G G53A	0.1
C32G G53U	0.07
C32G G53C	0.06
C33G G22A	0.16
C33G G22U	0.87
C33G G22C	0.62
C33G G44U	0.05
C33G G44A	0.05
C33G G44C	0.05
C32G G44C	0.07
C32G G44A	0.11
C32G G44U	0.08

Variant	self-cleavage
C32A G54U	0.18
C32A G54A	0.11
C32A G54C	0.06
C32U G45C	0.03
C32U G45U	0.04
C32U G45A	0.08
C32U G30C	0.02
C32U G30A	0.02
C32U G30U	0.02
C33G G42U	0.02
C33G G42A	0.05
C33G G42C	0.05
C33A G30C	0.02
C33A G30A	0.02
C33A G30U	0.02
C33A U18G	0.17
C33A U18C	0.12
C33A U18A	0.15
C33A G49A	0.05
C33A G49U	0.04
C33A G49C	0.04
C33A U24C	0.05
C33A U24G	0.02
C33A U24A	0.05

Variant	self-cleavage
C33G G35C	0.03
C33G G35A	0.05
C33G G35U	0.04
C32G G19C	0.03
C32G G19A	0.12
C32G G19U	0.07
C32G U43G	0.11
C32G U43C	0.09
C32G U43A	0.1
C32U G23U	0.12
C32U G23C	0.03
C32U G23A	0.85
C33A C52A	0.11
C33A C52G	0.17
C33A C52U	0.28
C33A G53C	0.04
C33A G53A	0.08
C33A G53U	0.06
C32A G34U	0.05
C32A G34C	0.08
C32A G34A	0.06
C32A U43C	0.06
C32A U43G	0.05
C32A U43A	0.07

Variant	self-cleavage
C32A G48A	0.03
C32A G48U	0.03
C32A G48C	0.04
C32G C9G	0.11
C32G C9U	0.04
C32G C9A	0.03
C32A G35A	0.06
C32A G35U	0.07
C32A G35C	0.05
C33A C9U	0.07
C33A C9A	0.05
C33A C9G	0.08
C33G C52A	0.08
C33G C52U	0.05
C33G C52G	0.26
C32U	0.24
C32G	0.18
C32A G22A	0.08
C32A G22C	0.03
C32A G22U	0.06
C33A G44A	0.08
C33A G44U	0.1
C33A G44C	0.09
C32U C33A	0.04

Variant	self-cleavage
C32U C33U	0.06
C32U C33G	0.02
C32U G22A	0.09
C32U G22C	0.04
C32U G22U	0.07
C32U G49A	0.05
C32U G49C	0.03
C32U G49U	0.05
C32A G51U	0.04
C32A G51A	0.07
C32A G51C	0.03
C33G C9A	0.02
C33G C9U	0.04
C33G C9G	0.07
C33G G13U	0.01
C33G G13A	0.03
C33G G13C	0.01
C33A G54U	0.24
C33A G54C	0.07
C33A G54A	0.11
C33A U37A	0.34
C33A U37G	0.29
C33A U37C	0.14
C32G U12G	0.06

Variant	self-cleavage
C32G U12C	0.08
C32G U12A	0.12
C32U C52G	0.15
C32U C52U	0.2
C32U C52A	0.13
C32U G48A	0.03
C32U G48C	0.03
C32U G48U	0.03
C32A G50A	0.05
C32A G50U	0.08
C32A G50C	0.07
C32U G44A	0.08
C32U G44U	0.07
C32U G44C	0.09
C32A G44A	0.06
C32A G44U	0.08
C32A G44C	0.07
C33G G34U	0.05
C33G G34C	0.05
C33G G34A	0.06
C32A U18C	0.07
C32A U18A	0.11
C32A U18G	0.19
C32U U18C	0.18

Variant	self-cleavage
C32U U18A	0.16
C32U U18G	0.22
C32G G54A	0.15
C32G G54U	0.25
C32G G54C	0.09
C33G G30A	0.02
C33G G30U	0.02
C33G G30C	0.02
C33G G49C	0.03
C33G G49U	0.02
C33G G49A	0.05
C32G G42U	0.04
C32G G42C	0.08
C32G G42A	0.09
C33A G45A	0.06
C33A G45U	0.04
C33A G45C	0.04
C32A G42U	0.02
C32A G42C	0.06
C32A G42A	0.06
C32U G19C	0.03
C32U G19A	0.1
C32U G19U	0.05
